Laboratory results from PMC11752056 (Chemical Science, 2025).
Each block holds one molecule with its values, some of them ahead of it.

Columns and labels:
[1] = target: T1, 14-3-3σ (Homo sapiens, UniProt P31947); test: Intact MS conjugation of compound to 14-3-3σ; type: biochemical; conditions: 14-3-3σ : cyclohexenone : NEM 1:10:10, overnight, 10 °C, BTP buffer pH 7
T1 sequence (P31947 1-231 limits assumed): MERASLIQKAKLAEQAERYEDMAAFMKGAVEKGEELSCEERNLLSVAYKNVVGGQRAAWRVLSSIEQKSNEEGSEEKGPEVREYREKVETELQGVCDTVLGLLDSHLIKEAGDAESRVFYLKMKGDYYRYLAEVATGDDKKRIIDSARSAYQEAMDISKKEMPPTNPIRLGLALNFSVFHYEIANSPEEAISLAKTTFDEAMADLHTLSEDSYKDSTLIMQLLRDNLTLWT
In short: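 Recombinant full-length 14-3-3σ (8 μM) was incubated overnight with 10 eq. (80 μM) of compound, with or without peptide, in 20 mM BTP buffer at pH 7 and 10 °C. Protein species (unmodified, conjugated, crosslinked) were read from deconvoluted intact mass spectra and expressed as percentage conjugation or crosslinking.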

[2] = L-cysteine–maleimide conjugation; cited from earlier work
[3] = target: the peptide panel (mutated B-Raf peptides: +5 mutants and histidine scan); test: fluorescence polarisation

conjugate formed on co-incubation of cyclohexenone and NEM [1]: exclusively the 14-3-3σ–NEM conjugate
Molecule: CCN1C(=O)C=CC1=O [NEM, N-ethylmaleimide]

Molecule: O=C1C=CC(=O)N1 [maleimide]
reaction rate (k2) [2]: 17.6 ± 0.9 × 10^3 M^−1 s^−1

Kd [3]: 1.8 to 135 µM
B1: 14-3-3σ (natural protein)
chain: MERASLIQKAKLAEQAERYEDMAAFMKGAVEKGEELSCEERNLLSVAYKNVVGGQRAAWRVLSSIEQKSNEEGSEEKGPEVREYREKVETELQGVCDTVLGLLDSHLIKEAGDAESRVFYLKMKGDYYRYLAEVATGDDKKRIIDSARSAYQEAMDISKKEMPPTNPIRLGLALNFSVFHYEIANSPEEAISLAKTTFDEAMADLHTLSEDSYKDSTLIMQLLRDNLTLWT
